Data taken from ChEMBL document CHEMBL2086328, “¹⁸F-labeled 2-phenylquinoxaline derivatives as potential positron emission tomography probes for in vivo imaging of β-amyloid plaques” (Eur J Med Chem, 2012).
The source made the active and inactive calls. No cut-off for these calls is given here.

Tests used:
[1] = molecular target: Amyloid-beta precursor protein (Homo sapiens) (UniProt P05067); assay: Binding affinity to beta-amyloid in normal human brain at 1.85 MBq/[…] after 1 hr by thioflavin-S based autoradiography; details: 1.85 M, tested as the 18F-labelled form
How it was run: (§1)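 Paraffin human temporal-lobe sections (5 µm; AD case or control) deparaffinized through xylene and graded ethanol, then PBS (0.2 M, pH 7.4) for 30 min. Incubated with 18F tracer (1.85 MBq/200 µL), 1 h, room temperature; washed in 40% EtOH, rinsed in water; phosphor plate exposure 2 h.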

Mus musculus = species on record: Mus musculus; assay: Binding affinity to beta-amyloid in APPswe/PSEN1 transgenic C57BL6 mouse model brain at 1.85 MBq/[…] after 1 hr by thioflavin-S based autoradiography; details: 1.85 M, tested as the 18F-labelled form
How it was run: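 Transgenic mouse brain sections deparaffinized, then incubated with 18F tracer (1.85 MBq/200 µL) for 1 h at room temperature. Washed in 40% EtOH, phosphor-imaged after 2 h exposure. Same sections then stained with 0.125% thioflavin-S in 10% EtOH for 3 min and imaged by fluorescence (excitation 405 nm, long-pass 505 nm).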

[2] = Displacement of [125I]IMPY from amyloid beta (1 to 42) after 2 hrs by gamma counting
How it was run: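 Competition binding against [125I]IMPY (radiochemical purity >95%) on Aβ1-42 aggregates with 1% BSA solution; inhibitor 10^-4–10^-9.5 M; 37 °C, 2 h. Free and bound separated by vacuum filtration on GF/B filters, three PBS washes (0.02 M, pH 7.4, room temperature); filters gamma-counted. Three repeats; IC50 fitted, Ki from Cheng–Prusoff.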

[3] = molecular target: Amyloid-beta precursor protein (Homo sapiens) (UniProt P05067); assay: Binding affinity to beta-amyloid in Alzheimer's disease patient brain at 1.85 MBq/[…] after 1 hr by thioflavin-S based autoradiography; details: 1.85 M, tested as the 18F-labelled form; how it was run: as §1
Blood [4] = assay: Biodistribution in ICR mouse blood at 370 kBq, iv after 2 mins by gamma counting; format: ADME, organism-based; details: in vivo
How it was run: (§2)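 Male ICR mice (five weeks, 20–22 g), tail-vein injection of 18F tracer in 0.1 mL saline with 10% EtOH. Killed by decapitation at set times, n = 5 per time point. Organs removed, weighed and gamma-counted; %ID/g wet tissue from comparison with diluted aliquots of injected dose; mean ± SD.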

Heart [5] = assay: Biodistribution in ICR mouse heart at 370 kBq, iv after 2 mins by gamma counting; format: ADME, organism-based; details: in vivo; how it was run: as §2
Stomach [6] = assay: Biodistribution in ICR mouse stomach at 370 kBq, iv after 10 mins by gamma counting; format: ADME, organism-based; details: in vivo; how it was run: as §2
Lung [7] = assay: Biodistribution in ICR mouse lung at 370 kBq, iv after 60 mins by gamma counting; format: ADME, organism-based; details: in vivo, 1 h; how it was run: as §2
Intestine [8] = assay: Biodistribution in ICR mouse intestine at 370 kBq, iv after 2 mins by gamma counting; format: ADME, organism-based; details: in vivo; how it was run: as §2
Kidney [9] = assay: Biodistribution in ICR mouse kidney at 370 kBq, iv after 2 mins by gamma counting; format: ADME, organism-based; details: in vivo; how it was run: as §2
Heart [10] = assay: Biodistribution in ICR mouse heart at 370 kBq, iv after 60 mins by gamma counting; format: ADME, organism-based; details: in vivo, 1 h; how it was run: as §2
Spleen [11] = assay: Biodistribution in ICR mouse spleen at 370 kBq, iv after 30 mins by gamma counting; format: ADME, organism-based; details: in vivo, 0.5 h; how it was run: as §2
Heart [12] = assay: Biodistribution in ICR mouse heart at 370 kBq, iv after 10 mins by gamma counting; format: ADME, organism-based; details: in vivo; how it was run: as §2
Lung [13] = assay: Biodistribution in ICR mouse lung at 370 kBq, iv after 30 mins by gamma counting; format: ADME, organism-based; details: in vivo, 0.5 h; how it was run: as §2
Bone [14] = assay: Biodistribution in ICR mouse bone at 370 kBq, iv after 30 mins by gamma counting; format: ADME, organism-based, Bone element; details: in vivo, 0.5 h; how it was run: as §2
Liver [15] = assay: Biodistribution in ICR mouse liver at 370 kBq, iv after 10 mins by gamma counting; format: ADME, organism-based; details: in vivo; how it was run: as §2
Intestine [16] = assay: Biodistribution in ICR mouse intestine at 370 kBq, iv after 60 mins by gamma counting; format: ADME, organism-based; details: in vivo, 1 h; how it was run: as §2
Stomach [17] = assay: Biodistribution in ICR mouse stomach at 370 kBq, iv after 60 mins by gamma counting; format: ADME, organism-based; details: in vivo, 1 h; how it was run: as §2
Brain [18] = assay: Biodistribution in ICR mouse brain at 370 kBq, iv after 60 mins by gamma counting; format: ADME, organism-based; details: in vivo, 1 h; how it was run: as §2
Lung [19] = assay: Biodistribution in ICR mouse lung at 370 kBq, iv after 2 mins by gamma counting; format: ADME, organism-based; details: in vivo; how it was run: as §2
Heart [20] = assay: Biodistribution in ICR mouse heart at 370 kBq, iv after 30 mins by gamma counting; format: ADME, organism-based; details: in vivo, 0.5 h; how it was run: as §2
Liver [21] = assay: Biodistribution in ICR mouse liver at 370 kBq, iv after 30 mins by gamma counting; format: ADME, organism-based; details: in vivo, 0.5 h; how it was run: as §2
Liver [22] = assay: Biodistribution in ICR mouse liver at 370 kBq, iv after 2 mins by gamma counting; format: ADME, organism-based; details: in vivo; how it was run: as §2
Brain [23] = assay: Biodistribution in ICR mouse brain at 370 kBq, iv after 2 mins by gamma counting; format: ADME, organism-based; details: in vivo; how it was run: as §2
Intestine [24] = assay: Biodistribution in ICR mouse intestine at 370 kBq, iv after 10 mins by gamma counting; format: ADME, organism-based; details: in vivo; how it was run: as §2
Bone [25] = assay: Biodistribution in ICR mouse bone at 370 kBq, iv after 2 mins by gamma counting; format: ADME, organism-based, Bone element; details: in vivo; how it was run: as §2
Kidney [26] = assay: Biodistribution in ICR mouse kidney at 370 kBq, iv after 60 mins by gamma counting; format: ADME, organism-based; details: in vivo, 1 h; how it was run: as §2
Blood [27] = assay: Biodistribution in ICR mouse blood at 370 kBq, iv after 30 mins by gamma counting; format: ADME, organism-based; details: in vivo, 0.5 h; how it was run: as §2
Kidney [28] = assay: Biodistribution in ICR mouse kidney at 370 kBq, iv after 10 mins by gamma counting; format: ADME, organism-based; details: in vivo; how it was run: as §2
Brain [29] = assay: Biodistribution in ICR mouse brain at 370 kBq, iv after 30 mins by gamma counting; format: ADME, organism-based; details: in vivo, 0.5 h; how it was run: as §2
Intestine [30] = assay: Biodistribution in ICR mouse intestine at 370 kBq, iv after 30 mins by gamma counting; format: ADME, organism-based; details: in vivo, 0.5 h; how it was run: as §2
Bone [31] = assay: Biodistribution in ICR mouse bone at 370 kBq, iv after 10 mins by gamma counting; format: ADME, organism-based, Bone element; details: in vivo; how it was run: as §2
Blood [32] = assay: Biodistribution in ICR mouse blood at 370 kBq, iv after 10 mins by gamma counting; format: ADME, organism-based; details: in vivo; how it was run: as §2
Blood [33] = assay: Biodistribution in ICR mouse blood at 370 kBq, iv after 60 mins by gamma counting; format: ADME, organism-based; details: in vivo, 1 h; how it was run: as §2
Stomach [34] = assay: Biodistribution in ICR mouse stomach at 370 kBq, iv after 2 mins by gamma counting; format: ADME, organism-based; details: in vivo; how it was run: as §2
Lung [35] = assay: Biodistribution in ICR mouse lung at 370 kBq, iv after 10 mins by gamma counting; format: ADME, organism-based; details: in vivo; how it was run: as §2
Spleen [36] = assay: Biodistribution in ICR mouse spleen at 370 kBq, iv after 10 mins by gamma counting; format: ADME, organism-based; details: in vivo; how it was run: as §2
Bone [37] = assay: Biodistribution in ICR mouse bone at 370 kBq, iv after 60 mins by gamma counting; format: ADME, organism-based, Bone element; details: in vivo, 1 h; how it was run: as §2
Spleen [38] = assay: Biodistribution in ICR mouse spleen at 370 kBq, iv after 2 mins by gamma counting; format: ADME, organism-based; details: in vivo; how it was run: as §2
Spleen [39] = assay: Biodistribution in ICR mouse spleen at 370 kBq, iv after 60 mins by gamma counting; format: ADME, organism-based; details: in vivo, 1 h; how it was run: as §2
[40] = Lipophilicity, log D of the compound; format: physicochemical; details: octanol/water
How it was run: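 18F tracer (740 kBq) in 3 g n-octanol plus 3 g PBS (0.05 M, pH 7.4). Vortexed 3 min at room temperature, centrifuged 5 min at 3000 rpm; weighed samples from octanol and buffer layers counted.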

Brain [41] = assay: Ratio of drug level in ICR mouse brain after 2 mins to ICR mouse brain after 60 mins at 370 kBq, iv; format: ADME, organism-based; details: in vivo
How it was run: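 Same intravenous study in ICR mice (370 kBq 18F tracer in saline/10% EtOH, n = 5 per time point). Ratio is brain %ID/g at 2 min divided by brain %ID/g at 60 min post-injection.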

Brain [42] = assay: Biodistribution in ICR mouse brain at 370 kBq, iv after 10 mins by gamma counting; format: ADME, organism-based; details: in vivo; how it was run: as §2
Kidney [43] = assay: Biodistribution in ICR mouse kidney at 370 kBq, iv after 30 mins by gamma counting; format: ADME, organism-based; details: in vivo, 0.5 h; how it was run: as §2
Stomach [44] = assay: Biodistribution in ICR mouse stomach at 370 kBq, iv after 30 mins by gamma counting; format: ADME, organism-based; details: in vivo, 0.5 h; how it was run: as §2
Liver [45] = assay: Biodistribution in ICR mouse liver at 370 kBq, iv after 60 mins by gamma counting; format: ADME, organism-based; details: in vivo, 1 h; how it was run: as §2

Amyloid-beta precursor protein (Homo sapiens), sequence (P05067 whole entry): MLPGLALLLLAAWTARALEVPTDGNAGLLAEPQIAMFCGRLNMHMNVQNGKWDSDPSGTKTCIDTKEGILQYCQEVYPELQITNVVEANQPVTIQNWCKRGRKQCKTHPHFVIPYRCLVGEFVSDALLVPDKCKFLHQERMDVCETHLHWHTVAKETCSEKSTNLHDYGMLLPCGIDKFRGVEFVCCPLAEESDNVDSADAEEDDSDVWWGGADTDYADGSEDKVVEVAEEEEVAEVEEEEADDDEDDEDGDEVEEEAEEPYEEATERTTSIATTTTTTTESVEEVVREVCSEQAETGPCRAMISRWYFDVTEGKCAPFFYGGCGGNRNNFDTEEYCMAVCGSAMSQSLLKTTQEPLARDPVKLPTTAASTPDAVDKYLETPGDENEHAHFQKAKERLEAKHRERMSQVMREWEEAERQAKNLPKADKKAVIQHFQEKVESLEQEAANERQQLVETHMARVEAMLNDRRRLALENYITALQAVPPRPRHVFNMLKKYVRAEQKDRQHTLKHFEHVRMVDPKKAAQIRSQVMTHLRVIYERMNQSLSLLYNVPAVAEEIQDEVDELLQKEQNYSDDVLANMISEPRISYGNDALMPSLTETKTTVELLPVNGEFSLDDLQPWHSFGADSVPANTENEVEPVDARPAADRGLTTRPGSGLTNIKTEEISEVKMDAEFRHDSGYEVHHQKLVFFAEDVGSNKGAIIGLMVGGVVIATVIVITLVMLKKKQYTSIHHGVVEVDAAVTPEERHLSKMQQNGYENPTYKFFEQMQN

With CNc1ccc2nc(-c3ccc(OCCOCCOCCF)cc3)cnc2c1 the Activity [1] was “inactive”, the Activity (Mus musculus) was “Active” and the Ki [2] was 5.3 nM. The Activity [3] was “Active”.

In the case of CNc1ccc2nc(-c3ccc(OCC[18F])cc3)cnc2c1, the Drug uptake (Blood [4]) is reported as 4.93 % ID/g, the Drug uptake (Heart [5]) is reported as 6.08 % ID/g and the Drug uptake (Stomach [6]) is reported as 2.55 %ID. It also gave a Drug uptake (Lung [7]) of 3.77 % ID/g, a Drug uptake (Intestine [8]) of 9.63 %ID and a Drug uptake (Kidney [9]) of 9.37 % ID/g. It also gave a Drug uptake (Heart [10]) of 4.24 % ID/g, a Drug uptake (Spleen [11]) of 3.35 % ID/g and a Drug uptake (Heart [12]) of 4.27 % ID/g. For the same compound, the Drug uptake (Lung [13]) was 3.78 % ID/g, the Drug uptake (Bone [14]) was 5.73 % ID/g and the Drug uptake (Liver [15]) was 7.8 % ID/g. It also gave a Drug uptake (Intestine [16]) of 18.75 %ID, a Drug uptake (Stomach [17]) of 2.5 %ID and a Drug uptake (Brain [18]) of 3.17 % ID/g. For the same compound, the Drug uptake (Lung [19]) was 6.38 % ID/g, the Drug uptake (Heart [20]) was 4.28 % ID/g and the Drug uptake (Liver [21]) was 5.37 % ID/g. The Drug uptake (Liver [22]) was 9.5 % ID/g, the Drug uptake (Brain [23]) was 8.17 % ID/g and the Drug uptake (Intestine [24]) was 12.87 %ID. It also gave a Drug uptake (Bone [25]) of 2.46 % ID/g, a Drug uptake (Kidney [26]) of 3.79 % ID/g and a Drug uptake (Blood [27]) of 5.09 % ID/g. It also gave a Drug uptake (Kidney [28]) of 5.96 % ID/g, a Drug uptake (Brain [29]) of 3.45 % ID/g and a Drug uptake (Intestine [30]) of 17.15 %ID. For the same compound, the Drug uptake (Bone [31]) was 2.84 % ID/g, the Drug uptake (Blood [32]) was 4.68 % ID/g and the Drug uptake (Blood [33]) was 5.24 % ID/g. It also gave a Drug uptake (Stomach [34]) of 1.81 %ID, a Drug uptake (Lung [35]) of 4.36 % ID/g and a Drug uptake (Spleen [36]) of 3.87 % ID/g. It also gave a Drug uptake (Bone [37]) of 6.2 % ID/g, a Drug uptake (Spleen [38]) of 4.71 % ID/g and a Drug uptake (Spleen [39]) of 3.04 % ID/g. The logD [40] was 3.14, the Ratio (Brain [41]) was 2.58 and the Drug uptake (Brain [42]) was 5.07 % ID/g. For the same compound, the Drug uptake (Kidney [43]) was 4.25 % ID/g, the Drug uptake (Stomach [44]) was 1.84 %ID and the Drug uptake (Liver [45]) was 5 % ID/g.
